Source: ChEMBL document CHEMBL4396968, “Small-molecule inhibitors of nisin resistance protein NSR from the human pathogen Streptococcus agalactiae” (Bioorg Med Chem, 2019)
Active and inactive are the calls of the source. The calls are words filed in the database; no cut-off is given here. Residues, ends and D or L forms follow the SMILES beside them. *: point of attachment. Boc = CC(C)(C)OC(=O)*; Bn = c1ccc(C*)cc1

What was measured:
Streptococcus agalactiae [1] = assay: Inhibition of Streptococcus agalactiae NSR transfected in Lactococcus lactis NZ9000 cells assessed as bacterial growth inhibition at 150 uM incubated for 5 hrs by optical density based assay in presence of 30 nM nisin
In short: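 L. lactis NZ9000 carrying the SaNSR plasmid, and an empty-plasmid control strain, grown overnight in GM17 with 5 µg/ml erythromycin and 1 ng/ml nisin. Diluted to OD595 0.1 and preincubated 30 min at 30 °C, then exposed to compound plus 30 nM nisin for 5 h at 30 °C. Specific inhibition is the OD ratio between strains as %; ≥3 independent experiments.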

Streptococcus agalactiae [2] = assay: Inhibition of Streptococcus agalactiae NSR transfected in Lactococcus lactis NZ9000 cells assessed as potentiation of nisin-induced growth inhibition by measuring reduction in nisin IC50 at 120 uM incubated for 5 hrs by optical density based assay relative to nisin alone
In short: (§1)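 SaNSR-expressing L. lactis NZ9000 preincubated at OD595 0.1 with fixed compound (120 or 300 µM), mixed with serial nisin dilutions, and read by OD595 after 5 h at 30 °C. Nisin IC50 taken from dose-response curves. Expressed as % ratio of the IC50 with compound to the IC50 of the same strain without it; ≥3 independent experiments.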

Streptococcus agalactiae [3] = assay: Inhibition of Streptococcus agalactiae NSR transfected in Lactococcus lactis NZ9000 cells assessed as potentiation of nisin-induced growth inhibition by measuring reduction in nisin IC50 at 300 uM incubated for 5 hrs by optical density based assay relative to nisin alone; in short: as §1
Lactococcus lactis = assay: Growth inhibition of Lactococcus lactis NZ9000 transfected with Streptococcus agalactiae NSR at 300 uM incubated for 5 hrs in absence of nisin by optical density based assay; assay type: organism-based; details: in vivo
[4] = tested on: Streptococcus agalactiae COH1; assay: Binding affinity to N-terminal 8xHis-tagged Streptococcus agalactiae COH1 NSR30 (30 amino acids deletion at N-terminal transmembrane region) expressed in Escherichia coli BL21 (DE3) cells at 18 mM by STD NMR method; details: 1.8 mM, in the assay text read “1.8 mM” for “18 mM”
In short: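 His-tagged SaNSR30 induced with 1 mM IPTG at OD600 0.8–1.0 and expressed overnight at 18 °C. Purified by metal-affinity chromatography with 150 mM histidine elution, then size exclusion in 25 mM MES pH 6, 150 mM NaCl.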

SMILES	inhibition (Streptococcus agalactiae [1]) [%]	other results
CCCCc1ccc(NC(=O)CN2C(=O)NC(C)(Cc3ccc(OC)c(OC)c3)C2=O)cc1 (centres undefined)	14.1	
COc1ccccc1-n1cc(C(=O)N2Cc3nc[nH]c3CC2C(=O)O)cn1 (centres undefined)	10.8	
CCN(CC)Cc1ccc(CNC(=O)NCc2ccc(Cn3ccnc3)cc2)cc1	< 1	
CC(C)(CO)NC(=O)NCC12CC3CC(CC(C3)C1)C2		inhibition (Streptococcus agalactiae [2]): 4%; inhibition (Streptococcus agalactiae [3]): 8.5%
CCCCn1nc(C(=O)N[C@@H](Cc2c[nH]c3ccccc23)C(=O)O)c2ccccc2c1=O	3.21	
Cc1[nH]c(SCC(=O)Nc2[nH]c(Cc3ccccc3)c(C)c2C#N)nc1Cc1ccccc1	15.3	
CCCC(=O)Nc1ccc(CNC(=O)NCC(CO)Cc2ccc(C)cc2)cc1 (centres undefined)	19.6	
O=C(NCC(O)c1ccc(O)cc1)C(=O)Nc1ccccc1O (centres undefined)	13.6	
CC(CO)(CO)NC(=O)NC1CCCCC1		inhibition (Streptococcus agalactiae [3]): < 1%
CCc1cc(=O)[nH]c(-n2nc(C)cc2NC(=O)C(=O)NCCc2ccccc2)n1	< 1	
O=C(CC[C@H]1NC(=O)c2ccccc2NC1=O)NCc1nc2ccccc2[nH]1	9.95	
CCn1c(=O)n(CCC(=O)Nc2nc(-c3ccc4c(c3)CCO4)cs2)c2ccccc21	< 1	
O=C(Cn1cnc2c(oc3ccccc32)c1=O)NCc1ccccc1Cn1ccnc1	< 1	
Cc1ccc(-n2nc(C)c(NC(=O)Cn3cnc4c3c(=O)n(C)c(=O)n4C)c2C)cc1	14.2	
CCc1ccc(NC(=O)C(=O)NCC(c2ccc3c(c2)OCO3)N2CCN(C)CC2)cc1 (centres undefined)	6.03	
Cc1ccc2c(c1)-c1c(cnn1CC(=O)NC(C)c1ccc3c(c1)OCCO3)CO2 (centres undefined)	< 1	
CC1CCc2nc(NC(=O)c3ccccc3NC(=O)CSc3nccn3C)sc2C1 (centres undefined)	1.38	
COc1ccc(-c2cc(N3CCCN(C(=O)C4(c5ccc(OC)cc5)CC4)CC3)[nH]n2)cc1	20.7	inhibition (Streptococcus agalactiae [3]): 20.5%
CC(CO)(CO)NC(=O)Nc1ccc(Cl)c(Br)c1	57.9	growth inhibition (GI) (Lactococcus lactis): Toxic; inhibition (Streptococcus agalactiae [2]): 50.5%; Activity [4]: Active
O=C(CC1NC(=O)c2ccccc2NC1=O)NCc1nc(-c2ccccc2Cl)no1 (centres undefined)	< 1	
CC(=O)Nc1ccc(NC(=O)CSc2nc3ccccc3c(=O)n2-c2ccccc2)cc1	7.58	
N#Cc1ccc(NC(=O)NCCNC(=O)Nc2ccc(C#N)cc2)cc1		inhibition (Streptococcus agalactiae [3]): < 1%

SMILES	inhibition (Streptococcus agalactiae [1]) [%]	other results
O=C(CNC(=O)c1ccc2c(c1)OCO2)NCCc1c[nH]c2ccccc12	< 1	
CC(CO)NC(=O)Nc1ccc(C(F)(F)F)cc1 (centres undefined)		inhibition (Streptococcus agalactiae [3]): < 1%
COc1ccc(C2(CNC(=O)c3cn(C(C)C)c(=O)c4ccccc34)CCOCC2)cc1	4.86	
Cc1cc(C)c2c(=O)n(CC(=O)Nc3ccc(C(C)C)cc3)c(=O)n(Cc3ccco3)c2n1	< 1	
CC(C(=O)NC(CO)(CO)CO)c1ccc2c(c1)[nH]c1ccc(Cl)cc12 (centres undefined)	8.21	
CC(C)NC(=O)Nc1ccc(Cl)cc1		inhibition (Streptococcus agalactiae [3]): < 1%
Cc1cc(C)c2c(C)nn(-c3ccc(NC(=O)CCc4nc5ccccc5c(=O)[nH]4)cc3)c2n1	< 1	inhibition (Streptococcus agalactiae [3]): 1.9%
O=C(Nc1ccc(C(F)(F)F)cc1)NC1(CO)CCOCC1		inhibition (Streptococcus agalactiae [2]): < 1%; inhibition (Streptococcus agalactiae [3]): < 1%
COc1ccc(C2(CNC(=O)C(=O)Nc3ccc(Br)cc3)CCOCC2)cc1	< 1	
Cc1cc(C)c(S(=O)(=O)N2CCCC2CNC(=O)C(=O)Nc2ccccc2C#N)c(C)c1 (centres undefined)	< 1	
CNC(=O)CNC(=O)c1cccc(S(=O)(=O)NC(C)c2ccccc2)c1 (centres undefined)	7.92	
N#Cc1ccc(NC(=O)NC(CO)c2ccccc2)cc1 (centres undefined)		inhibition (Streptococcus agalactiae [2]): 8.1%; inhibition (Streptococcus agalactiae [3]): 13.5%
COc1ccc2[nH]cc(CCNC(=O)CC3C(=O)Nc4c3c(=O)n(C)c(=O)n4C)c2c1 (centres undefined)	11.3	
CC(CO)NC(=O)Nc1ccc(Cl)cc1 (centres undefined)		inhibition (Streptococcus agalactiae [3]): < 1%
O=C(Nc1ccccc1C(F)(F)F)NC(CO)(CO)C(F)(F)F		inhibition (Streptococcus agalactiae [2]): < 1%; inhibition (Streptococcus agalactiae [3]): < 1%
CC(O)(CNC(=O)NCC[S+]([O-])c1ccccc1)c1ccco1 (centres undefined)	13.4	
CC(O)C(NC(=O)C(Cc1ccc(OCc2ccccc2)cc1)NC(=O)CNC(=O)OC(C)(C)C)C(N)=O (stereo not drawn) (Boc-Gly-Tyr(Bn)-Thr-NH2; configuration not given here)	17.5	
OC(CNc1ccccc1Cl)COc1ccc(OCC(O)CNc2ccccc2Cl)cc1 (centres undefined)	< 1	
CCC(CC)(CO)NC(=O)Nc1cccc(Oc2ccccc2)c1		inhibition (Streptococcus agalactiae [3]): < 1%
O=C(NCc1ccccc1)C(=Cc1ccc(O)c(O)c1)C(=O)NCc1ccccc1	16.9	inhibition (Streptococcus agalactiae [3]): 32.2%
Cc1cc(C)nc(NC(Cc2ccccc2)C(=O)NCc2nc3ccccc3[nH]2)n1 (centres undefined)	< 1	
O=C(CCn1c(=O)oc2cc(Cl)ccc21)Nc1ccc(N2CCOCC2)nc1	19	
